Results from different studies.
Protocols differ between the studies behind these lines.
CYP3A7: Cytochrome P450 3A7 (CYP3A7, Homo sapiens, UniProt P24462)

Compound | target or system | test | system | conditions | endpoint | result
Cc1ncc2n1-c1ccc(Cl)cc1C(c1ccccc1F)=NC2 |  | metabolic stability | male CD-1 mouse, liver microsomes | 1 µM, 30 min | compound remaining | < 7%
C=C(C)[C@@]12O[C@@]3(/C=C/C=C/CCCCC)O[C@@H]1[C@@H]1[C@@H]4O[C@]4(CO)[C@@H](O)[C@]4(O)C(=O)C(C)=C[C@H]4[C@@]1(O3)[C@H](C)[C@H]2OC(=O)c1ccccc1 | MT4 | cell growth or viability, ATP luminescence |  | 96 h | IC50 | > 0.034 µM
COC(=O)N[C@H](C(=O)NN(CC[C@@]1(Cc2ccccc2)C(=O)N([C@H]2c3ccccc3C[C@H]2O)C[C@@H]1O)Cc1ccc(-c2cccnc2)cc1)C(C)(C)C | MT4 | cell growth or viability, XTT |  | 5 days | CC50 | > 50 µM
CCCC/C=C/C=C/CC(=O)O[C@@]12[C@H](OC(=O)c3ccccc3)[C@@H](C)[C@]3(O)[C@@H]4C=C(C)C(=O)[C@@]4(O)[C@H](O)C(CO)=C[C@H]3[C@@H]1C2(C)C | MT4 | cell growth or viability, ATP luminescence |  |  | CC50 | > 7 µM
C=C(C)[C@]1(O)C[C@@H](C)[C@@]2(O)[C@@H]([C@H]3O[C@@]4([C@H](O)[C@]3(O)COC(=O)c3ccccc3)[C@@H](OC(=O)/C=C/C=C/C=C/CCC)[C@@H](C)C[C@@H]24)[C@H]1O | MT4 | cell growth or viability, ATP luminescence |  | 96 h | IC50 | > 0.034 µM
COC(=O)N[C@H](C(=O)NN(CC[C@@]1(Cc2ccccc2)C(=O)N([C@H]2c3ccccc3C[C@H]2O[Si](C)(C)C(C)(C)C)C[C@@H]1O[Si](C)(C)C(C)(C)C)Cc1ccc(Br)cc1)C(C)(C)C | MT4 | cell growth or viability, XTT |  | 5 days | CC50 | > 50 µM
O=C(O)C(F)(F)C(F)(F)C(F)(F)C(F)(F)C(F)(F)C(F)(F)C(F)(F)F | CYP3A7 | enzyme activity, inhibitor |  | 100 µM, pH 7.4 | inhibition | 35.8%
C=C(C)[C@@]1(O)[C@H](OC(=O)/C=C/C=C/CCCCC)[C@@H]2[C@@H]3O[C@]3(CO)[C@@H](O)[C@]3(O)C(=O)C(C)=C[C@H]3[C@@]2(O)[C@H](C)[C@H]1OC(=O)/C=C/c1ccccc1 | MT4 | cell growth or viability, ATP luminescence |  | 96 h | IC50 | > 0.034 µM
O=S(=O)(O)C(F)(F)C(F)(F)C(F)(F)C(F)(F)C(F)(F)C(F)(F)C(F)(F)C(F)(F)F | CYP3A7 | enzyme activity, inhibitor, fluorescence |  |  | IC50 | 20.4 µM
N=c1c2c(-c3ccccc3)c(-c3ccccc3)n(Cc3ccccc3)c2ncn1[C@H]1CC[C@H](O)CC1 |  | metabolic stability | Sprague-Dawley rat, hepatocytes | 1 µM, 4 h | compound remaining | 44%
CCCC/C=C/C=C/CC(=O)O[C@@]12[C@H](OC(=O)c3ccccc3)[C@@H](C)[C@@]3(O)[C@@H](C=C(CO)C[C@]4(O)C(=O)C(C)=C[C@@H]34)[C@@H]1C2(C)C | MT4 | cell growth or viability, ATP luminescence |  |  | CC50 | > 7 µM
COC(=O)N[C@H](C(=O)NN(CC[C@]1(Cc2ccccc2)C(=O)N([C@H]2c3ccccc3C[C@H]2O)C[C@@H]1O)Cc1ccc(Br)cc1)C(C)(C)C | MT4 | cell growth or viability, XTT |  | 5 days | CC50 | > 50 µM
C=C(C)[C@@]12O[C@@]3(c4ccccc4)O[C@@H]1[C@@H]1[C@@H]4O[C@]4(CO)[C@@H](O)[C@]4(O)C(=O)C(C)=C[C@H]4[C@@]1(O3)[C@H](C)[C@H]2OC(=O)/C=C/C=C/C=C/CCC | MT4 | cell growth or viability, ATP luminescence |  | 96 h | IC50 | > 0.034 µM
CC[C@H](C)[C@H]1C(=O)N2CCC[C@H]2C(=O)O[C@H](C(C)(C)C)C[C@@H](C)C[C@H](O)[C@H](C)C2=N[C@H](CCC(=O)N[C@@H](Cc3ccc(OC)cc3)C(=O)N(C)[C@@H](C)C(=O)N1C)CS2 |  | metabolic stability | female CD-1 mouse, liver microsomes | 1 µM, 0 h, pH 7.4 | compound remaining | 100%
Cc1ncc2n1-c1ccc(Cl)cc1C(c1ccccc1F)=NC2 |  | metabolic stability | CD-1 mouse, hepatocytes | 1 µM, 4 h | compound remaining | 0.3%
CCCCCC/C=C/CC(=O)O[C@@]12[C@H](OC(=O)c3ccccc3)[C@@H](C)[C@]3(O)[C@@H]4C=C(C)C(=O)[C@@]4(O)[C@H](O)C(CO)=C[C@H]3[C@@H]1C2(C)C | MT4 | cell growth or viability, ATP luminescence |  |  | CC50 | > 7 µM
C=C(C)[C@@]12O[C@@]3(/C=C/C=C/C=C/CCC)O[C@@H]1[C@@H]1[C@@H]4O[C@]4(CO)[C@@H](O)[C@]4(O)C(=O)C(C)=C[C@H]4[C@@]1(O3)[C@H](C)[C@H]2OC(=O)/C=C/c1ccc(O)cc1 | MT4 | cell growth or viability, ATP luminescence |  | 96 h | IC50 | > 0.034 µM
CC[C@H](C)[C@H]1C(=O)N2CCC[C@H]2C(=O)O[C@H](C(C)(C)C)C[C@@H](C)C[C@H](O)CC2=N[C@@H](CCC(=O)N[C@@H](Cc3ccc(OC)cc3)C(=O)N(C)[C@@H](C)C(=O)N1C)CS2 |  | metabolic stability | female CD-1 mouse, liver microsomes | 1 µM, 0 h, pH 7.4 | compound remaining | 100%
C=C(C)[C@@]1(O)[C@H](OC(=O)/C=C/C=C/C=C/CCC)[C@@H]2[C@@H]3O[C@]3(CO)[C@@H](O)[C@]3(O)C(=O)C(C)=C[C@H]3[C@@]2(O)[C@H](C)[C@H]1OC(=O)/C=C/c1ccc(O)c(OC)c1 | MT4 | cell growth or viability, ATP luminescence |  | 96 h | IC50 | > 0.034 µM
O=S(=O)(O)C(F)(F)C(F)(F)C(F)(F)C(F)(F)C(F)(F)C(F)(F)F | CYP3A7 | enzyme activity, inhibitor |  | 100 µM, pH 7.4 | inhibition | 48.8%
